Measured values taken from ChEMBL document CHEMBL1275303, “Synthesis and antimicrobial activity of 2-substituted [4-(1,3,4-oxadiazol-2-yl methyl)] phthalazin-1(2H)-one derivatives” (2010).

Key:
[1] = tested on: Chrysosporium keratinophilum; assay: Antimicrobial activity against Chrysosporium keratinophilum at 100 ug/mL after 72 hrs by well plate method; format: functional; conditions: read-out: IZ
Outline: (§1)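 Antifungal well-plate assay on Sabouraud dextrose agar using a 72 h old broth culture of the fungal strain. Wells were filled with compound dissolved in DMSO (100 or 50), and the zone of inhibition around each well was measured. […] served as reference.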

Escherichia coli [2] = assay: Antimicrobial activity against Escherichia coli at 50 ug/mL after 24 hrs by well plate method; format: functional; conditions: read-out: IZ
Outline: (§2)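 Agar well diffusion in nutrient agar. About 1 cm³ of a 24 h broth culture was placed in sterile dishes, and molten agar at 45 °C was poured over it and set. 6 mm wells were bored and filled with compound in DMSO (100 or 50). Plates were incubated 24 h at 37 °C, and the inhibition zone was read in mm. Duplicate runs, with standard deviation; amoxicillin as reference.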

Staphylococcus aureus [3] = assay: Antimicrobial activity against Staphylococcus aureus at 100 ug/mL after 24 hrs by well plate method; format: functional; conditions: read-out: IZ; outline: as §2
[4] = tested on: Chrysosporium keratinophilum; assay: Antimicrobial activity against Chrysosporium keratinophilum at 50 ug/mL after 72 hrs by well plate method; format: functional; conditions: read-out: IZ; outline: as §1
Candida albicans [5] = assay: Antimicrobial activity against Candida albicans at 100 ug/mL after 72 hrs by well plate method; format: functional; conditions: read-out: IZ; outline: as §1
Candida albicans [6] = assay: Antimicrobial activity against Candida albicans at 50 ug/mL after 72 hrs by well plate method; format: functional; conditions: read-out: IZ; outline: as §1
Nannizzia gypsea [7] = assay: Antimicrobial activity against Microsporum gypseum at 100 ug/mL after 72 hrs by well plate method; format: functional; conditions: read-out: IZ; outline: as §1
Nannizzia gypsea [8] = assay: Antimicrobial activity against Microsporum gypseum at 50 ug/mL after 72 hrs by well plate method; format: functional; conditions: read-out: IZ; outline: as §1
Aspergillus flavus [9] = assay: Antimicrobial activity against Aspergillus flavus at 100 ug/mL after 72 hrs by well plate method; format: functional; conditions: read-out: IZ
Aspergillus flavus [10] = assay: Antimicrobial activity against Aspergillus flavus at 50 ug/mL after 72 hrs by well plate method; format: functional; conditions: read-out: IZ
Staphylococcus aureus [11] = assay: Antimicrobial activity against Staphylococcus aureus at 50 ug/mL after 24 hrs by well plate method; format: functional; conditions: read-out: IZ; outline: as §2
Bacillus subtilis [12] = assay: Antimicrobial activity against Bacillus subtilis at 100 ug/mL after 24 hrs by well plate method; format: functional; conditions: read-out: IZ; outline: as §2
Bacillus subtilis [13] = assay: Antimicrobial activity against Bacillus subtilis at 50 ug/mL after 24 hrs by well plate method; format: functional; conditions: read-out: IZ; outline: as §2
Salmonella typhi [14] = assay: Antimicrobial activity against Salmonella typhi at 50 ug/mL after 24 hrs by well plate method; format: functional, Salmonella enterica subsp. enterica serovar Typhi; conditions: Salmonella enterica, read-out: IZ
Outline: (§3)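 Agar well diffusion in nutrient agar: about 1 cm³ of a 24 h broth culture placed in a sterile dish, molten agar at 45 °C poured over it and allowed to set. 6 mm holes cut with a sterile cork borer and filled with compound solution in DMSO. Incubated 24 h at 37 °C; inhibition zone diameter read in mm. Run in duplicate, standard deviation calculated.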

Salmonella typhi [15] = assay: Antimicrobial activity against Salmonella typhi at 100 ug/mL after 24 hrs by well plate method; format: functional, Salmonella enterica subsp. enterica serovar Typhi; conditions: Salmonella enterica, read-out: IZ; outline: as §3
Escherichia coli [16] = assay: Antimicrobial activity against Escherichia coli at 100 ug/mL after 24 hrs by well plate method; format: functional; conditions: read-out: IZ; outline: as §2

Structure (SMILES)	zone of inhibition at 100 µg/mL [1]	zone of inhibition at 50 µg/mL (Escherichia coli [2])	zone of inhibition at 100 µg/mL (Staphylococcus aureus [3])	zone of inhibition at 50 µg/mL [4]	zone of inhibition at 100 µg/mL (Candida albicans [5])	zone of inhibition at 50 µg/mL (Candida albicans [6])	zone of inhibition at 100 µg/mL (Nannizzia gypsea [7])	zone of inhibition at 50 µg/mL (Nannizzia gypsea [8])	zone of inhibition at 100 µg/mL (Aspergillus flavus [9])	zone of inhibition at 50 µg/mL (Aspergillus flavus [10])	zone of inhibition at 50 µg/mL (Staphylococcus aureus [11])	zone of inhibition at 100 µg/mL (Bacillus subtilis [12])	zone of inhibition at 50 µg/mL (Bacillus subtilis [13])	zone of inhibition at 50 µg/mL (Salmonella typhi [14])	zone of inhibition at 100 µg/mL (Salmonella typhi [15])	zone of inhibition at 100 µg/mL (Escherichia coli [16])
Cc1nnc(Cc2nn(Cc3ccc(Cl)nc3)c(=O)c3ccccc23)o1	0 mm	1.5 mm	1.5 mm	0 mm	3.5 mm	1 mm	2 mm	0 mm	5 mm	1 mm	0 mm	0 mm	0 mm	1 mm	2.5 mm	3.5 mm
O=c1c2ccccc2c(Cc2nnc(C(F)(F)F)o2)nn1Cc1ccc(Cl)nc1	4.5 mm	6 mm	6 mm	1 mm	4.5 mm	1.5 mm	5 mm	3 mm	2.5 mm	0 mm	3.5 mm	2 mm	0 mm	4 mm	7 mm	8 mm
O=c1c2ccccc2c(Cc2nnc(C3CC3)o2)nn1Cc1ccc(Cl)nc1	2.5 mm	7 mm	4.5 mm	0.5 mm	8.5 mm	5.5 mm	7.5 mm	4.5 mm	5 mm	2.5 mm	1 mm	6.5 mm	4 mm	3 mm	6 mm	11.5 mm
O=c1c2ccccc2c(Cc2nnc(-c3ccc(F)cc3)o2)nn1Cc1ccc(Cl)nc1	1.5 mm	8 mm	6 mm	0 mm	4.5 mm	2.5 mm	6.5 mm	4 mm	4 mm	2 mm	4 mm	5 mm	3 mm	3 mm	7.5 mm	10 mm
O=c1c2ccccc2c(Cc2nnc(-c3ccc(Cl)cc3)o2)nn1Cc1ccc(Cl)nc1	3 mm	5 mm	4.5 mm	1 mm	5.5 mm	3 mm	4 mm	1 mm	5 mm	2.5 mm	1 mm	7 mm	3.5 mm	4 mm	7.5 mm	8 mm
Cc1ccccc1-c1nnc(Cc2nn(Cc3ccc(Cl)nc3)c(=O)c3ccccc23)o1	1.5 mm	4.5 mm	6.5 mm	0 mm	3 mm	0 mm	3 mm	1 mm	4 mm	1 mm	4.5 mm	2.5 mm	0 mm	1 mm	3 mm	7 mm
O=c1c2ccccc2c(Cc2nnc(-c3ccsc3)o2)nn1Cc1ccc(Cl)nc1	10.5 mm	10 mm	11.5 mm	6.5 mm	7.5 mm	5.5 mm	11 mm	6.5 mm	7.5 mm	4 mm	7 mm	6 mm	4 mm	10 mm	15.5 mm	15.5 mm
O=c1c2ccccc2c(Cc2nnc(-c3ccc(Cl)nc3)o2)nn1Cc1ccc(Cl)nc1	6.5 mm	7.5 mm	10.5 mm	4.5 mm	11.5 mm	8.5 mm	7 mm	4 mm	6.5 mm	3.5 mm	7.5 mm	8 mm	5.5 mm	2.5 mm	6.5 mm	12.5 mm
Cc1nnc(Cc2nn(Cc3cnc(Cl)s3)c(=O)c3ccccc23)o1	2.5 mm	2.5 mm	1 mm	0 mm	2.5 mm	1 mm	3.5 mm	0 mm	3 mm	1 mm	0 mm	3 mm	1 mm	2.5 mm	4.5 mm	5.5 mm
O=c1c2ccccc2c(Cc2nnc(C(F)(F)F)o2)nn1Cc1cnc(Cl)s1	5.5 mm	3 mm	7 mm	2 mm	3.5 mm	0.5 mm	5.5 mm	3 mm	4.5 mm	1.5 mm	4 mm	5 mm	3 mm	3 mm	5.5 mm	6.5 mm
O=c1c2ccccc2c(Cc2nnc(C3CC3)o2)nn1Cc1cnc(Cl)s1	3.5 mm	9 mm	4.5 mm	0.5 mm	5.5 mm	3.5 mm	7 mm	4.5 mm	6 mm	3.5 mm	2 mm	5.5 mm	2 mm	4 mm	7.5 mm	11.5 mm
O=c1c2ccccc2c(Cc2nnc(-c3ccc(F)cc3)o2)nn1Cc1cnc(Cl)s1	2.5 mm	5 mm	9 mm	0 mm	5.5 mm	2.5 mm	8.5 mm	4 mm	5 mm	2 mm	5 mm	4.5 mm	2 mm	5 mm	9 mm	9 mm
CC1(C)S[C@@H]2[C@H](NC(=O)[C@H](N)c3ccc(O)cc3)C(=O)N2[C@H]1C(=O)O [AMOXICILLIN]		15 mm	16.5 mm								12.5 mm	14.5 mm	10.5 mm	12 mm	20.5 mm	18.5 mm
Cc1ncc([N+](=O)[O-])n1CCO [METRONIDAZOLE]	14 mm			11 mm	19.5 mm	15 mm	17 mm	14 mm	17.5 mm	13.5 mm						
